Published values from different studies.
Compare with care: the assays were run in different laboratories.
HTR2B: 5-hydroxytryptamine receptor 2B (HTR2B, Homo sapiens, UniProt P41595)
Neuronal acetylcholine receptor; alpha3/beta4: Neuronal acetylcholine receptor; alpha3/beta4 (Rattus norvegicus, UniProt P04757+P12392)

SMILES | target | assay | conditions | quantity | result
Cc1cc(-c2ccccc2)nnc1NCCN1CCNCC1 | HTR2B | calcium signal, antagonist, fluorescence | – | IC50 | 0.054 µM
O=S(=O)(O)c1ccc2c(N=Nc3c(O)ccc4ccccc34)cccc2c1 | Bcl-2-related protein A1 (Mus musculus, UniProt Q07440, C113S/P104K) | ligand displacement, FP | – | IC50 | 32 µM
CC[C@H](C)[C@H](NC(C)=O)C(=O)N[C@@H](CCC(=O)O)C(=O)N[C@H](C(=O)N[C@H](C=O)CC(=O)O)[C@@H](C)O | Caspase-4 (CASP4, Homo sapiens, UniProt P49662) | enzyme activity, inhibitor | – | IC50 | 0.555 µM
COc1ccc2[nH]c3c(c2c1)CCN(C)CC3 | Neuronal acetylcholine receptor; alpha3/beta4 | ion current, antagonist, two-electrode voltage clamp | oocytes | IC50 | 21.3 µM
CC(C)N(CCc1c[nH]c2cccc(OC(=O)CCCC(=O)O)c12)C(C)C | HTR2B | ligand displacement, radioligand | – | IC50 | 3.6 µM
COC(=O)c1cc(N(C)C(=O)c2ccn3ncc(-c4ccc(C(=O)O)cc4)c3c2)ccc1Cl | Rho-associated protein kinase 2 (ROCK2, Homo sapiens, UniProt O75116) | enzyme activity, inhibitor | – | IC50 | > 30 µM
COc1ccc2c3c([nH]c2c1)CCN(C)CC3 | Neuronal acetylcholine receptor; alpha3/beta4 | ion current, antagonist, two-electrode voltage clamp | oocytes | IC50 | 31.4 µM
CN(C)C(=N)N=C(N)N | speB (Escherichia coli, UniProt P60651) | enzyme activity, inhibitor, absorbance | pH 6.5 | Ki | 1180 µM
CNC(=O)c1ccc(-c2cnn3ccc(C(=O)N(C)c4ccc(Cl)c(C(=O)OC)c4)cc23)cc1 | HTR2B | cell-free assay | – | IC50 | > 30 µM
Cn1ccc2cc3c(cc21)CCN3C(=O)Nc1cccnc1 | HTR2B | ligand displacement, radioligand | – | Ki | 0.0064 µM
